# Measured values: publication PMC7363052 (Journal of hepatology, 2020)
# Columns and labels:
# integrin αvβ3 [1] = target: integrin αvβ3 (Homo sapiens, UniProt P05106+P06756); assay type: binding; settings: advanced fibrosis human liver frozen sections, immunofluorescence
# Summary of the method: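 Snap-frozen liver sections came from patients with staged fibrosis (F1–F3, n=3 each) and from normal livers. Advanced-fibrosis sections were stained with a FITC-labelled PEG4-linked dimeric cyclic RGD peptide probe (green), plus CD68 or α-SMA (red). Co-localization was read by fluorescence microscopy at original magnification 100X.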
# integrin αvβ3 [2] = target: T1, integrin αvβ3 (Mus musculus, UniProt O54890+P43406); assay type: binding; settings: frozen fibrotic liver sections, severe CCl4 and BDL models, immunofluorescence
# T1 sequence (P43406 31-885 limits assumed): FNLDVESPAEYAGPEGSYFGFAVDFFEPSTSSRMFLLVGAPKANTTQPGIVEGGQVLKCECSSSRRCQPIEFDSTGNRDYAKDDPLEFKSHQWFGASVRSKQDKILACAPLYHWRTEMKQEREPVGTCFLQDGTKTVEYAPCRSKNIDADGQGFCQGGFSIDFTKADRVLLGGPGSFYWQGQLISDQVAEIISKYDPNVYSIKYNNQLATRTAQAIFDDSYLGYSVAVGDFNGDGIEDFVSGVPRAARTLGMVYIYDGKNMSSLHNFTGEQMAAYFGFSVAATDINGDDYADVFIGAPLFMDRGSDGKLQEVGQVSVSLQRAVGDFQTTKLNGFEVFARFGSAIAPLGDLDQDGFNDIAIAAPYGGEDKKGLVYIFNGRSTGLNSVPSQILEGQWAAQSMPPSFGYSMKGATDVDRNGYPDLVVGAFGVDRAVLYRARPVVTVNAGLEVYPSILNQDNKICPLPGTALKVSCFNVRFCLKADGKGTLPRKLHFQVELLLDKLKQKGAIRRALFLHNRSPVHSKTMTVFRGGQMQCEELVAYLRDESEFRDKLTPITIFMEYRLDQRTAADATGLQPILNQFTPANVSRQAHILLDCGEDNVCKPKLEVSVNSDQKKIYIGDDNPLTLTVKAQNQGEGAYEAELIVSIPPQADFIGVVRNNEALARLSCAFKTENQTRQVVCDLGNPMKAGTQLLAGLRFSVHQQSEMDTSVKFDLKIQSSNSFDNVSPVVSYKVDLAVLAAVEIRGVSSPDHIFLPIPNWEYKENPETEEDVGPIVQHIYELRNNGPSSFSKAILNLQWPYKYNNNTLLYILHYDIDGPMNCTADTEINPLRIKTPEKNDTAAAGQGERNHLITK
# T1 sequence (P43406 887-1044 partner limits assumed): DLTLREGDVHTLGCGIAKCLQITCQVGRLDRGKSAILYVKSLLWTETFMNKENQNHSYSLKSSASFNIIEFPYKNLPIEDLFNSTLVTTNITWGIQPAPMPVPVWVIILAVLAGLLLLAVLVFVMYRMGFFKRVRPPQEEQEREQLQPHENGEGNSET
# T1 sequence (O54890 26-787): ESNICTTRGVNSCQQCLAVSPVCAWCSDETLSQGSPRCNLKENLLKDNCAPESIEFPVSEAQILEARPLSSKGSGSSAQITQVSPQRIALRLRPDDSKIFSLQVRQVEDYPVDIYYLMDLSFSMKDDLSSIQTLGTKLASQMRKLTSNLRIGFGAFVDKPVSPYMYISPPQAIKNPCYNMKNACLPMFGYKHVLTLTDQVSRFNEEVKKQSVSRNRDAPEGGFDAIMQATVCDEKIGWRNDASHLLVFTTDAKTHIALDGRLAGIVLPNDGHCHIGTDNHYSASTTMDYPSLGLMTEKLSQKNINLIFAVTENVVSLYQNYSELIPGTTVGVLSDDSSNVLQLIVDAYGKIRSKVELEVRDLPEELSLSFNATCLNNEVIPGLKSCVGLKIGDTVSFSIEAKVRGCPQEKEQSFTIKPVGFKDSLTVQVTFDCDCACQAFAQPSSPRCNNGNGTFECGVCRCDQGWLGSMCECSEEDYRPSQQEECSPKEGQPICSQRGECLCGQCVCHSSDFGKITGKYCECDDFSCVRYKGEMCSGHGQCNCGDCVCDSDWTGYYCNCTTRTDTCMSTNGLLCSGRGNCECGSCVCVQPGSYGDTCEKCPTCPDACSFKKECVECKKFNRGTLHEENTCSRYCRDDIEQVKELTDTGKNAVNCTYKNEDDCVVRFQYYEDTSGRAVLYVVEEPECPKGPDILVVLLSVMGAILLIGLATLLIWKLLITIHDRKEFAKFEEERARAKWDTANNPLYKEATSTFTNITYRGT
# Summary of the method: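 Liver fibrosis was induced in 10-week-old male CD1 mice with CCl4, 0.2 mL/kg as 1:5 CCl4:olive oil, i.p. twice weekly for up to 12 weeks. Other mice had the common bile duct transected via midline laparotomy and were killed after 3 weeks. Frozen liver sections were co-stained with a FITC-labelled dimeric RGD peptide probe and α-SMA and CD68 antibodies to assess co-localization.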
# TGF-β1 = assay: Hepatic TGF-β1 mRNA by RT-PCR in CCl4-treated mice; assay type: in vivo, mouse; settings: compared to control
# Summary of the method: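 Male CD1 mice, 10 weeks old, given CCl4 at 0.2 mL/kg (1:5 in olive oil) i.p. twice weekly; controls received olive oil only. Hepatic TGF-β1 mRNA was measured by RT-PCR and expressed as relative mRNA level by the ΔΔCT method. Values are mean ± SEM, n = 3–6, compared by one-way ANOVA with Tukey's post hoc test.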
# [3] = Serum ALT and AST in CCl4-treated mice; assay type: in vivo, mouse; settings: CCl4 0.2 mL/kg i.p. twice per week, 6 weeks (mild), mean ± SEM
# integrin αvβ3 (Homo sapiens, UniProt P05106+P06756), sequence (P06756 31-889 limits assumed): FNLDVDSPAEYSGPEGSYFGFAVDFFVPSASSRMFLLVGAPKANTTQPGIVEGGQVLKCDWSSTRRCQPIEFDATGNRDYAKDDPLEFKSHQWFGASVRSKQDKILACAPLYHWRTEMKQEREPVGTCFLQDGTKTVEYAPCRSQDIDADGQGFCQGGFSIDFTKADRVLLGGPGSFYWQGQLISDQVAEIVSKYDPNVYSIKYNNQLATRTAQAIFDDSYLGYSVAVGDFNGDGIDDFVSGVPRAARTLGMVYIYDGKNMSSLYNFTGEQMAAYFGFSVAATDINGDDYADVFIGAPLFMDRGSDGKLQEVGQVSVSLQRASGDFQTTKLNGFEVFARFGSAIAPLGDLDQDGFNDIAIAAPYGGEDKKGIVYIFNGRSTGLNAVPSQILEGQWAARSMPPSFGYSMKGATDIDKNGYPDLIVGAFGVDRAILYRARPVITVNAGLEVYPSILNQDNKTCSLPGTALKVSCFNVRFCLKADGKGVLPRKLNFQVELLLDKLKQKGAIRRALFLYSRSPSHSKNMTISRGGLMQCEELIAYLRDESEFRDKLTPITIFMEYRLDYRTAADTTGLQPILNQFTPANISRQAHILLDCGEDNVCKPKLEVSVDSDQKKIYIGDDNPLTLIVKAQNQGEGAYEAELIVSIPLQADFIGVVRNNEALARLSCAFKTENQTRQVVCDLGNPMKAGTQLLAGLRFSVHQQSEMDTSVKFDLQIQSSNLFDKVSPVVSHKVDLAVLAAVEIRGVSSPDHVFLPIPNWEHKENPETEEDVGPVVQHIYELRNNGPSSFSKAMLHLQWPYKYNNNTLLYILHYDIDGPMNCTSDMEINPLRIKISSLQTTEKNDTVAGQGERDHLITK
# integrin αvβ3 (Homo sapiens, UniProt P05106+P06756), sequence (P06756 891-1048 partner limits assumed): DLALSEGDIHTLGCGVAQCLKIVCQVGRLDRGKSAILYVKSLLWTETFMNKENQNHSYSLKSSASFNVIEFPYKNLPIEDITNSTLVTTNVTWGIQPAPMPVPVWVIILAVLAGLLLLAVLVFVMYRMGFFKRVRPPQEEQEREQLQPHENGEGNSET
# integrin αvβ3 (Homo sapiens, UniProt P05106+P06756), sequence (P05106 27-788): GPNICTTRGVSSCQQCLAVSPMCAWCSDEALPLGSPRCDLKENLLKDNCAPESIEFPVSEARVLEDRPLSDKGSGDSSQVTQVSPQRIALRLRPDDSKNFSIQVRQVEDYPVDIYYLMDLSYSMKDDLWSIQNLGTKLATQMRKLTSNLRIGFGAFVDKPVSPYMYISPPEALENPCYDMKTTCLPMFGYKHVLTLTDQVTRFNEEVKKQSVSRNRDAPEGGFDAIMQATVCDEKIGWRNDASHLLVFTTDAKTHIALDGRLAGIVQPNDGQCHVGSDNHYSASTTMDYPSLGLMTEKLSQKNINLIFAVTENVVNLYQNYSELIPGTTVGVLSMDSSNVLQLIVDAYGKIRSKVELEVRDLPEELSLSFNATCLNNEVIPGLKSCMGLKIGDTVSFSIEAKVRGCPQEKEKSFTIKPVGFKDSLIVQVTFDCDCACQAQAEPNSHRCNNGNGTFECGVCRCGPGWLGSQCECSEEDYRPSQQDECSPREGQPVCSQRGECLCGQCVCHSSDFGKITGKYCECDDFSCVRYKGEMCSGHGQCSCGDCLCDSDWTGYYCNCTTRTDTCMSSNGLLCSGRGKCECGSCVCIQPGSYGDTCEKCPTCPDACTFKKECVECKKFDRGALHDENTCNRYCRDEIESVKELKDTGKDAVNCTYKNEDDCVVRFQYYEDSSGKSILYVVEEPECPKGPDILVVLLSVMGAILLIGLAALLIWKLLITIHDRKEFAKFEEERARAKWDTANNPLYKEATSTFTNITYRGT
co-localization with CD68 (integrin αvβ3 [1]),co-localization with α-SMA (integrin αvβ3 [1]),co-localization with CD68 (integrin αvβ3 [2]),co-localization with α-SMA (integrin αvβ3 [2]),Compound,hepatic TGF-β1 mRNA level increase (TGF-β1; 6 weeks of CCl4 treatment) [fold],hepatic TGF-β1 mRNA level increase (TGF-β1; 12 weeks of CCl4 treatment) [fold],serum ALT ([3]; sham 20.66±1.383),serum AST ([3]; sham 76.24±6.128)
low co-localization,high co-localization,little co-localization,high co-localization,FITC-E(PEG4-RGDfK)2 [FITC-RGD2],–,–,–,–
–,–,–,–,"ClC(Cl)(Cl)Cl [CCl4, carbon-tetrachloride]",2,8,96.22±18.5,125.7±9.82
